The results in this text go back to ChEMBL document CHEMBL1275272, “Synthesis, characterization and antimicrobial activity of some disubstituted 1,3,4-oxadiazoles carrying 2-(aryloxymethyl)phenyl moiety” (2010).

Values after ≈ are worked out from the molar mass of the structure shown.

By MIC is commonly meant the lowest concentration that inhibits growth of the organism. Low readings indicate a more susceptible organism, high ones a less susceptible organism.

Holding throughout (type): functional
Experiment [1] has as its system Staphylococcus aureus. Description: Antibacterial activity against Staphylococcus aureus after 16 to 18 hrs by serial dilution method. The conditions noted are these: for MIC: Staphylococcus aureus. In a few lines:
(§1)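 The test compound was dissolved in DMF and serially diluted. A standard drop of the prepared microbial culture was added to each dilution, and tubes were incubated at 37 °C for 16–18 h. MIC was taken as the highest dilution that stayed clear with no visible turbidity.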

Experiment [2] concerns Aspergillus flavus. Put plainly: Antifungal activity against Aspergillus flavus after 16 to 18 hrs by serial dilution method. The following applies: for MIC: Aspergillus flavus. In short, it runs like this: as §1
Experiment [3] has as its system Talaromyces marneffei. Description: Antifungal activity against Penicillium marneffei after 16 to 18 hrs by serial dilution method. The conditions noted are these: for MIC: Talaromyces marneffei. In a few lines: as §1
Experiment [4] concerns Escherichia coli. Put plainly: Antibacterial activity against Escherichia coli after 16 to 18 hrs by serial dilution method. The following applies: for MIC: Escherichia coli. In a few lines:
as §1

Experiment [5] has as its system Klebsiella pneumoniae. Put plainly: Antibacterial activity against Klebsiella pneumoniae after 16 to 18 hrs by serial dilution method. The conditions noted are these: for MIC: Klebsiella pneumoniae.
Experiment [6] concerns Pseudomonas aeruginosa. Description: Antibacterial activity against Pseudomonas aeruginosa after 16 to 18 hrs by serial dilution method. The conditions noted are these: for MIC: Pseudomonas aeruginosa. In short, it runs like this:
as §1

Experiment [7] deals with Trichophyton mentagrophytes. Description: Antifungal activity against Trichophyton mentagrophytes after 16 to 18 hrs by serial dilution method. The conditions noted are these: for MIC: Trichophyton mentagrophytes.
In experiment [8] the test system is Aspergillus fumigatus. Description: Antifungal activity against Aspergillus fumigatus after 16 to 18 hrs by serial dilution method. The conditions noted are these: for MIC: Aspergillus fumigatus.

As for `Cc1ccccc1OCc1ccccc1-c1nn(CNc2ccc(Cl)cc2C(=O)C(F)(F)F)c(=S)o1`, the “inhibition zone (IZ)” value in experiment [1], in experiment [2], in experiment [3], in experiment [4], in experiment [5] and in experiment [6] was <10 mm throughout. Moreover, the “inhibition zone (IZ)” value in experiment [7] and in experiment [8] was <10 mm throughout. Moreover, the minimal inhibitory concentration (MIC) in experiment [1], in experiment [2], in experiment [3], in experiment [4], in experiment [5] and in experiment [6] was 25 µg/mL (≈ 46.8 µM) throughout. The MIC in experiment [7] and in experiment [8] was 25 µg/mL (≈ 46.8 µM) in each case.

Turning to `Cc1ccc(OCc2ccccc2-c2nn(CNc3ccc(Cl)cc3C(=O)C(F)(F)F)c(=S)o2)cc1`, the “inhibition zone (IZ)” value in experiment [1], in experiment [2], in experiment [3], in experiment [4], in experiment [5] and in experiment [6] was <10 mm each time. Further, the “inhibition zone (IZ)” value in experiment [7] and in experiment [8] was <10 mm in each case. Also, the minimal inhibitory concentration (MIC) in experiment [1], in experiment [2], in experiment [3], in experiment [4], in experiment [5] and in experiment [6] was 25 µg/mL (≈ 46.8 µM) each time. For the same compound, the MIC in experiment [7] and in experiment [8] was 25 µg/mL (≈ 46.8 µM) each time.

Take `Clc1ccc(OCc2ccccc2-c2nnc(-c3ccc(Cl)cc3)o2)cc1`: the “inhibition zone (IZ)” value in experiment [1], in experiment [2], in experiment [3], in experiment [4], in experiment [5] and in experiment [6] was <10 mm in each case. Moreover, the “inhibition zone (IZ)” value in experiment [7] and in experiment [8] was <10 mm in each case. The MIC in experiment [1], in experiment [2], in experiment [3], in experiment [4], in experiment [5] and in experiment [6] was 25 µg/mL (≈ 62.9 µM) each time. Also, the MIC in experiment [7] and in experiment [8] was 25 µg/mL (≈ 62.9 µM) in each case.

For the compound `Cc1ccccc1OCc1ccccc1-c1nn(CN2CCOCC2)c(=S)o1`, the “inhibition zone (IZ)” value in experiment [1], in experiment [2], in experiment [3], in experiment [4], in experiment [5] and in experiment [6] was 11 mm throughout. Moreover, the “inhibition zone (IZ)” value in experiment [7] and in experiment [8] was 11 mm throughout. The minimal inhibitory concentration (MIC) in experiment [1], in experiment [2], in experiment [3], in experiment [4], in experiment [5] and in experiment [6] was 12.5 µg/mL (≈ 31.4 µM) each time. Besides, the minimum inhibitory concentration (MIC) in experiment [7] and in experiment [8] was 12.5 µg/mL (≈ 31.4 µM) throughout.

`Cc1ccc(OCc2ccccc2-c2nn(CN3CCOCC3)c(=S)o2)cc1`: the “inhibition zone (IZ)” value in experiment [1], in experiment [2], in experiment [3], in experiment [4], in experiment [5] and in experiment [6] was 11 mm throughout. Moreover, the “inhibition zone (IZ)” value in experiment [7] and in experiment [8] was 11 mm throughout. In addition, the minimum inhibitory concentration (MIC) in experiment [1], in experiment [2], in experiment [3], in experiment [4], in experiment [5] and in experiment [6] was 12.5 µg/mL (≈ 31.4 µM) in each case. Further, the MIC in experiment [7] and in experiment [8] was 12.5 µg/mL (≈ 31.4 µM) in each case.

As to `CCSc1nnc(-c2ccccc2COc2ccccc2C)o1`, the “inhibition zone (IZ)” value in experiment [1], in experiment [2], in experiment [3], in experiment [4], in experiment [5] and in experiment [6] was <10 mm each time. The “inhibition zone (IZ)” value in experiment [7] and in experiment [8] was <10 mm throughout. For the same compound, the MIC in experiment [1], in experiment [2], in experiment [3], in experiment [4], in experiment [5] and in experiment [6] was 25 µg/mL (≈ 76.6 µM) each time. Moreover, the MIC in experiment [7] and in experiment [8] was 25 µg/mL (≈ 76.6 µM) in each case.

In the case of `Cc1cccc(OCc2ccccc2-c2nnc(SCc3ccccc3)o2)c1`, the “inhibition zone (IZ)” value in experiment [1], in experiment [2], in experiment [3], in experiment [4], in experiment [5] and in experiment [6] was <10 mm each time. Further, the “inhibition zone (IZ)” value in experiment [7] and in experiment [8] was <10 mm each time. Also, the minimal inhibitory concentration (MIC) in experiment [1], in experiment [2], in experiment [3], in experiment [4], in experiment [5] and in experiment [6] was 25 µg/mL (≈ 64.4 µM) each time. Moreover, the minimal inhibitory concentration (MIC) in experiment [7] and in experiment [8] was 25 µg/mL (≈ 64.4 µM) in each case.

As for `Cc1ccccc1OCc1ccccc1-c1nnc(-c2cccc(Br)c2)o1`, the “inhibition zone (IZ)” value in experiment [1], in experiment [2], in experiment [3], in experiment [4], in experiment [5] and in experiment [6] was <10 mm in each case. The “inhibition zone (IZ)” value in experiment [7] and in experiment [8] was <10 mm throughout. Moreover, the minimal inhibitory concentration (MIC) in experiment [1], in experiment [2], in experiment [3], in experiment [4], in experiment [5] and in experiment [6] was 25 µg/mL (≈ 59.3 µM) in each case. The minimal inhibitory concentration (MIC) in experiment [7] and in experiment [8] was 25 µg/mL (≈ 59.3 µM) throughout.

In the case of `Cc1cccc(OCc2ccccc2-c2nnc(SCc3ccc(Cl)cc3Cl)o2)c1`, the “inhibition zone (IZ)” value in experiment [1] is given as 16 mm; in experiment [2], 11 mm; in experiment [3], 16 mm; in experiment [4], 16 mm; in experiment [5], 16 mm; in experiment [6] it was 16 mm. The “inhibition zone (IZ)” value in experiment [7] is listed as 11 mm; in experiment [8] it was 16 mm. In addition, the minimal inhibitory concentration (MIC) was 6.25 µg/mL (≈ 13.7 µM) in experiment [1]; 12.5 µg/mL (≈ 27.3 µM) in experiment [2]; 6.25 µg/mL (≈ 13.7 µM) in experiment [3]; 6.25 µg/mL (≈ 13.7 µM) in experiment [4]; 6.25 µg/mL (≈ 13.7 µM) in experiment [5]; 6.25 µg/mL (≈ 13.7 µM) in experiment [6]. Moreover, the minimum inhibitory concentration (MIC) stood at 12.5 µg/mL (≈ 27.3 µM) in experiment [7] and 6.25 µg/mL (≈ 13.7 µM) in experiment [8].

As to `Cc1ccc(OCc2ccccc2-c2nnc(-c3cccc4ncccc34)o2)cc1`, the “inhibition zone (IZ)” value in experiment [1], in experiment [2], in experiment [3], in experiment [4], in experiment [5] and in experiment [6] was <10 mm in each case. Moreover, the “inhibition zone (IZ)” value in experiment [7] and in experiment [8] was <10 mm throughout. The minimal inhibitory concentration (MIC) in experiment [1], in experiment [2], in experiment [3], in experiment [4], in experiment [5] and in experiment [6] was 25 µg/mL (≈ 63.5 µM) throughout. Further, the MIC in experiment [7] and in experiment [8] was 25 µg/mL (≈ 63.5 µM) in each case.
